Screening results deposited in PubChem by several laboratories.
Calpain2 inh: calpain II (pig) inhibition; hit rate 0.37% among 220,000; purified calpain II, fluorogenic peptide substrate, 30 min; inhibition, % at 16 µM;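 active = inhibition above about 50%, limit read from the data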
FXIa inh 1536: blocks human coagulation factor XIa protease activity; hit rate 0.14% among 220,000; purified FXIa, Boc-Glu-Ala-Arg-AMC fluorogenic substrate; P03951; inhibition, % at 5 µM;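 active = inhibition of at least 40%; inactive = inhibition below 40%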;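 also: fluorescence of freed AMC excited at 355 nm; 0% = enzyme without compound and 100% = no enzyme blank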
FXIIa inh 1536: inhibitors of human coagulation factor XIIa. inhibition, % at 5 µM. purified FXIIa, Boc-QGR-AMC fluorogenic substrate, 2 h. AID 800. hit rate 0.3% among 220,000; in the data active = inhibition above about 40%;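 also: 0% = enzyme with no compound and 100% = blank without enzyme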
Target sequence (P00748 20-372 limits assumed): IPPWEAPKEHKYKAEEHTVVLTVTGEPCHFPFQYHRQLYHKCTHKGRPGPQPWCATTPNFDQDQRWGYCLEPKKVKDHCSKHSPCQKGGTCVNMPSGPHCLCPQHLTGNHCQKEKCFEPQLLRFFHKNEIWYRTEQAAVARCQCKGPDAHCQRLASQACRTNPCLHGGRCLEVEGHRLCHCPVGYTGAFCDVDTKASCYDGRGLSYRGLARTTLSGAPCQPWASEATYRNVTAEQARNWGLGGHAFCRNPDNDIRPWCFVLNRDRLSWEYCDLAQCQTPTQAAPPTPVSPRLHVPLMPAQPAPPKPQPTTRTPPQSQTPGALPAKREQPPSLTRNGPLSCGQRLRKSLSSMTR
Target sequence (P00748 373-615 limits assumed): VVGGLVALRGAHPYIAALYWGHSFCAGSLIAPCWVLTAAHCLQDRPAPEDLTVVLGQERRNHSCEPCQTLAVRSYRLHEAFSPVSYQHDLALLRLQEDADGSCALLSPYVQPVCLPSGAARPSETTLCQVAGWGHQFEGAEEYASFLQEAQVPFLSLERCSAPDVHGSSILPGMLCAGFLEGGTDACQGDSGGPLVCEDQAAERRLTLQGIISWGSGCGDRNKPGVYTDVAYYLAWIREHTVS
thrombin 1536: inhibitors of human thrombin | alpha-thrombin, Boc-VPR-AMC fluorogenic substrate cleavage | inhibition, % at 5 µM | hit rate 0.26% among 220,000 | AID 1046;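 active = inhibition at or above 40%; inactive = inhibition below 40%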;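 also: 0% = enzyme with no compound and 100% = wells without enzyme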
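Test system: human alpha-thrombin protein / Dosing: one concentration per compound, 5 µM, with 0.2% DMSO / Medium: pH 7.5 Tris-saline with Tween 20 / Benchmarks: no-compound enzyme wells and no-enzyme blanks / Read-out basis: percent inhibition of thrombin substrate cleavage / Timing: reaction at room temperature / Measured by: fluorescence, ex 355 nm, em 460 nm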
hK5 inh: blocks human kallikrein 5 protease activity; inhibition, % at 5 µM; AID 873; recombinant hK5, fluorogenic AMC substrate cleavage; hit rate 0.59% among 210,000;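 active = inhibition of 40% or more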;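 also: 0% = enzyme controls without compound and 100% = no-enzyme blanks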
* hit, by the source's call; i = inactive; · = no result shown. The list is not random: actives were taken first. Their share in the collection is about 1.4%.

SMILES | Calpain2 inh | FXIa inh 1536 | FXIIa inh 1536 | thrombin 1536 | hK5 inh
NS(=O)(=O)c1ccc(NC(=O)COC(=O)c2ccc([N+](=O)[O-])s2)cc1 | -2.2 | 7.7 | 10.6 | 0.0 | -3.6
COC(=O)c1ccc(NC(=O)CC2C(=O)N(C)C(=S)N2Cc2ccc(S(N)(=O)=O)cc2)cc1 (stereo unspecified) | 9.7 | 30.9 | 21.6 | 18.4 | 54.0*
COc1ccccc1NC(=O)c1cc2cc(Br)ccc2cc1O | -53.9 | 2.8 | 5.2 | -0.7 | 3.6
O=c1sc2ccccc2n1Cc1ccccc1 | 14.2 | -0.5 | 16.1 | -1.5 | -1.7
COC(=O)C(Nc1ccccc1Cl)(c1cc(C)c(O)c(C)c1)C(F)(F)F (stereo unspecified) | 51.5* | -0.3 | -2.8 | -5.0 | -16.5
Oc1ccc(-c2cccc(-c3ccc(O)cc3)n2)cc1 | 19.4 | -8.6 | -2.0 | -5.7 | 46.7*
Cc1noc(C)c1COc1ccc(C(=O)OCC(=O)NC23CC4CC(CC(C4)C2)C3)cc1 | 16.7 | 5.5 | 14.3 | 0.6 | 5.0
O=C1c2ccc(-c3ccc4c(c3)C(=O)N(CCO)C4=O)cc2C(=O)N1CCO | -44.8 | 53.1* | 25.0 | 9.5 | 45.5*
CNC(=S)Nc1cccc(C(=O)OC)c1 | 17.0 | 4.9 | 32.0 | 9.3 | 51.4*
Cc1onc(NC(=O)c2ccc(Cl)cc2Cl)c1Br | -13.9 | -1.3 | 8.4 | -0.5 | 1.1
CCn1nc(C)c(NC(=O)CC23CC4CC(CC(C4)C2)C3)c1C | 11.9 | 6.3 | 12.2 | 0.2 | -5.9
O=C(Nc1ccccc1N1CCOCC1)c1cccc(F)c1 | -17.9 | 1.2 | 14.1 | -1.8 | 7.2
CCOc1ccccc1Nc1nnc(Cc2ccccc2Cl)c(=O)[nH]1 | 63.2* | -14.3 | -4.0 | 23.1 | -12.6
COC(=O)c1ccc(OC)c(CSc2nnc(COc3ccc(Cl)cc3)o2)c1 | 50.6* | -8.6 | -7.5 | 3.2 | -11.1
O=C(N/N=C/c1ccc(Cl)c([N+](=O)[O-])c1)C1CC1 | 54.2* | 8.8 | 18.2 | 12.4 | 11.8
NC(=O)c1ccc(-n2nnnc2Oc2ccccc2C(=O)N2CCOCC2)cc1 | 51.0* | -2.8 | 1.5 | -3.0 | -16.1
O=C(CCC1CCCCC1)Nc1ccc(C(=O)c2ccncc2)cc1 | 51.4* | 10.5 | 9.9 | -3.4 | -3.8
CCc1nccn1C(=O)c1cnn2c(C(F)F)cc(-c3ccc(C)cc3)nc12 | i | -1.6 | 3.0 | 77.2* | -23.9
CCCc1cc(=O)n2[nH]cnc2n1 | -15.7 | 18.0 | 21.6 | -0.7 | -3.6
O=C(Nc1cnn(Cc2ccc(Cl)cc2)c1)c1ccc([N+](=O)[O-])cc1 | 3.7 | 6.8 | 18.4 | 1.3 | -19.4
O=C(Nc1ccc(Cl)cc1)NC1CCCCC1Cc1ccco1 (stereo unspecified) | 52.9* | 5.5 | 2.5 | -1.9 | 5.4
CCN(Cc1ccccc1)c1ccc(/C=N/NS(=O)(=O)c2ccc(C)c([N+](=O)[O-])c2)cc1 | -16.7 | -3.5 | -2.9 | -4.2 | -8.0
O=C(NNC1=NCCCCC1)Nc1ccc(Cl)cc1 | 2.9 | 9.9 | 7.8 | -0.1 | 2.2
CCN(c1ccccc1)S(=O)(=O)c1ccc(N)c(OC)c1 | 3.2 | -0.5 | 7.1 | -0.6 | 6.9
CCOC(=O)C1=C2NC(=O)c3ccccc3N2C(=O)C1 | -14.2 | -10.1 | 0.5 | -22.8 | -5.5
SMILES | Calpain2 inh | FXIa inh 1536 | FXIIa inh 1536 | thrombin 1536 | hK5 inh
Cc1ccc(S(=O)(=O)N(CC#N)CC#N)cc1 | -20.7 | -2.9 | 7.7 | -9.4 | -1.7
CCn1c(C(=O)N2CCC(C(=O)NCc3cccs3)CC2)cc2sccc21 | 10.3 | -0.8 | 12.9 | 0.6 | -7.0
CCC(=O)Nc1nnc(SCC(=O)Nc2ccc(F)cc2)s1 | -23.2 | -2.9 | 4.3 | -9.5 | -27.1
CCCCN(CCCC)C(=O)/C=C/c1cccc([N+](=O)[O-])c1 | 62.1* | -17.4 | -8.6 | 5.3 | -13.8
CCCCCCNC(=O)N[C@H](C(=O)NCCC[C@H]1CN2C(=NC[C@H]2C)N1CCC(c1ccccc1)c1ccccc1)C(C)O (stereo partly specified) | -15.4 | 1.3 | 10.0 | 0.9 | 0.9
COc1ccc(NC(=S)NCCc2c(C)[nH]c3ccc(OC)cc23)cc1 | 61.6* | -3.7 | 6.0 | -4.6 | -3.0
O=C(O)c1cccc(NC(=S)NC(=O)c2ccc(-c3ccccc3)cc2)c1 | 70.4* | -0.7 | 5.6 | -2.4 | 14.0
CCn1c(C(=O)Nc2ccsc2C(=O)OC)cc2sc(Cl)cc21 | -11.0 | -1.4 | -5.0 | 5.3 | 46.5*
COc1ccc(C(CC(=O)Nc2cc([N+](=O)[O-])ccc2OC)c2ccccc2)cc1 (stereo unspecified) | 12.4 | 7.8 | 9.0 | -4.9 | -3.7
Cc1ccc(S(=O)(=O)Nn2c(C)nnc2-n2nc(C)cc2C)cc1 | -14.1 | 3.8 | 6.2 | -4.7 | -0.1
CCOc1ccccc1Cn1c(=O)sc2ccccc21 | 51.0* | -3.2 | 3.2 | -1.7 | -4.1
Cc1ccc(OCc2nnc(N)s2)cc1C | -12.2 | -3.4 | 5.0 | -8.9 | 0.1
O=C(Nc1ccc(N2CCOCC2)cc1)C1CCCN(S(=O)(=O)c2ccccc2)C1 (stereo unspecified) | 9.5 | -9.5 | 5.4 | -2.3 | -8.7
CCc1nccn1C(=O)c1cnn2c(C(F)F)cc(-c3ccccc3)nc12 | -151.4 | 11.4 | 16.1 | 76.3* | 2.3
Cc1ccc(NCc2cccnc2)c(Br)c1 | 23.4 | 13.3 | 18.7 | 13.4 | 46.7*
NC(=O)c1ccc(NC(=O)CCC(=O)N2CCN(S(=O)(=O)c3ccc(Cl)cc3)CC2)cc1 | 21.6 | 11.0 | 14.9 | 2.9 | 0.5
C=CCNC(=O)C(C#N)c1nc2ccccc2nc1N1CCN(Cc2ccccc2)CC1 (stereo unspecified) | -83.2 | 15.7 | 23.5 | 104.3* | 35.2
CCOc1ccc(NC(=O)CN2C(=O)/C(=C3\SC(=S)N(C4CCS(=O)(=O)C4)C3=O)c3ccccc32)cc1 (stereo unspecified) | 62.6* | 52.6* | 21.9 | 3.3 | 36.4
Fc1cccc2sc(N3CCCCC3)nc12 | -27.8 | -22.9 | 17.0 | 2.9 | -23.0
CCCCC(=O)Nc1ccc(Br)cn1 | -0.2 | -3.9 | 5.4 | -0.4 | 4.9
Cc1cccc(N2CCN(C(=O)c3cc4c(=O)n(C)c5ccccc5c4n3C)CC2C)c1 (stereo unspecified) | -61.4 | 7.0 | · | 24.7 | 41.2*
Cc1nc2ccccc2c(=O)n1NC(=O)c1ccc([N+](=O)[O-])cc1 | 37.5 | -1.1 | 8.7 | -9.0 | 0.6
Cc1onc(-c2c(Cl)cccc2Cl)c1COC(=O)c1ccc(Cl)cc1[N+](=O)[O-] | 16.8 | 4.3 | 4.6 | -4.1 | 1.7
CCCCOC(=O)c1ccc(NC(=O)C(=O)NCc2ccco2)cc1 | 29.7 | -2.3 | 99.5* | -10.3 | -1.7
COC(=O)C1CC(=O)c2ccsc2C1 (stereo unspecified) | 16.7 | -1.4 | 9.5 | 49.4* | 29.8
COc1cc(-c2ccc(Nc3ccccc3C(=O)O)c(OC)c2)ccc1Nc1ccccc1C(=O)O | 55.4* | 10.2 | 12.1 | 4.2 | 3.9
O=S(=O)(CC(c1ccccc1)N1CCCCC1)c1ccc(Cl)cc1 (stereo unspecified) | 20.1 | 4.5 | 15.6 | 6.0 | 47.8*
COc1ccc(CNC(=O)COC(=O)CC2CC3CCC2C3)cc1OC (stereo unspecified) | 3.0 | 3.0 | 13.2 | -10.4 | -14.7
Cc1ccc2c(c1)NC(=O)C(CC(=O)NCCCN1CCCCC1C)O2 (stereo unspecified) | -4.4 | 3.4 | 11.9 | 13.3 | 47.3*
